Experiments:
MT4 = assay: Antiproliferative activity against human MT4 cells after 96 hrs by MTT assay; format: functional, cell-based; conditions: MT4, 96 h
Summary of the method: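 Exponentially growing MT-4 cells (CD4+ human T-cells carrying integrated HTLV-1 genome), seeded at 1×10^5 cells/mL in RPMI-1640 with 10% FCS and antibiotics. Serial dilutions of compound (DMSO stock 100 mM, diluted in medium), 37 °C, 5% CO₂, 96 h. Viability read by MTT. 50% inhibition versus untreated controls by linear regression. Mean ± SD of three independent determinations.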

HepG2 = assay: Cytotoxicity against human HepG2 cells after 96 hrs by MTT assay; format: functional, cell-based; conditions: HepG2, 96 h
Summary of the method: (§1)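 ATCC cell lines, mycoplasma-free by Hoechst staining. Haematological lines in RPMI-1640, solid-tumour and normal fibroblast lines in their own media, all with 10% FCS and antibiotics, at 37 °C in 5% CO₂. Compounds added as serial dilutions from a 100 mM DMSO stock diluted in medium. Viability by MTT after 96 h at 37 °C. Mean ± SD of three independent determinations.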

CCRF-CEM = assay: Cytotoxicity against human CCRF-CEM cells after 96 hrs by MTT assay; format: functional, cell-based; summary of the method: as §1
[1] = Cytotoxicity against human CRL7065 cells after 96 hrs by MTT assay; format: cell-based; conditions: CRL-7065, 96 h; summary of the method: as §1
WIL2-NS = assay: Cytotoxicity against human WIL2-NS cells after 96 hrs by MTT assay; format: functional, cell-based; summary of the method: as §1
CCRF-SB = assay: Cytotoxicity against human CCRF-SB cells after 96 hrs by MTT assay; format: functional, cell-based; summary of the method: as §1
SK-MEL-28 = assay: Cytotoxicity against human SK-MEL-28 cells after 96 hrs by MTT assay; format: functional, cell-based; conditions: SK-MEL-28, 96 h; summary of the method: as §1
DU-145 = assay: Cytotoxicity against human DU145 cells after 96 hrs by MTT assay; format: functional, cell-based; conditions: DU-145, 96 h; summary of the method: as §1
MRC5 = assay: Cytotoxicity against human MRC5 cells after 96 hrs by MTT assay; format: cell-based; conditions: MRC5, 96 h; summary of the method: as §1
MCF7 = assay: Cytotoxicity against human MCF7 cells after 96 hrs by MTT assay; format: functional, cell-based; conditions: MCF7, 96 h; summary of the method: as §1
[2] = Cytotoxicity against human SKMES1 cells after 96 hrs by MTT assay; format: functional, cell-based; conditions: SK-MES-1, 96 h; summary of the method: as §1

Compound: Cc1[nH]c2ccccc2c1/C=C(\C#N)S(C)(=O)=O
- EC50 (MT4): > 100 µM

Compound: CC(=O)C(=Cc1c(-c2ccccc2)[nH]c2ccccc12)C(C)=O
- EC50 (MT4): 1.5 µM

Compound: O=C(C(=Cc1c(-c2ccccc2)[nH]c2ccccc12)C(=O)c1ccccc1)c1ccccc1
- EC50 (HepG2): > 100 µM
- EC50 (CCRF-CEM): 12 µM
- EC50 [1]: > 100 µM
- EC50 (WIL2-NS): 72 µM
- EC50 (CCRF-SB): 12 µM
- EC50 (SK-MEL-28): > 100 µM
- EC50 (DU-145): > 100 µM
- EC50 (MRC5): > 100 µM
- EC50 (MCF7): > 100 µM
- EC50 [2]: > 100 µM
- EC50 (MT4): 8.9 µM

Compound: N#C/C(=C\c1c(-c2ccccc2)[nH]c2ccccc12)C(=O)Nc1ccc(Cl)cc1
- EC50 (MT4): 1.7 µM

Compound: Cc1[nH]c2ccccc2c1C=C(C#N)C#N
- EC50 (MT4): 56 µM

Compound: CCOC(=O)/C(C#N)=C/c1c(-c2ccccc2)[nH]c2ccccc12
- EC50 (MT4): 1.7 µM

Compound: CCOC(=O)/C(=C/c1c(-c2ccccc2)[nH]c2ccccc12)C(=O)c1ccc(Cl)cc1
- EC50 (MT4): 9 µM

Compound: Cn1cc(/C=C(\C#N)S(C)(=O)=O)c2ccccc21
- EC50 (MT4): > 100 µM

Compound: O=C(/C(=C\c1c(-c2ccccc2)[nH]c2ccccc12)C(=O)C(F)(F)F)c1ccco1
- EC50 (HepG2): 16 µM
- EC50 (CCRF-CEM): 1.9 µM
- EC50 [1]: 8.1 µM
- EC50 (WIL2-NS): 2.3 µM
- EC50 (CCRF-SB): 1.8 µM
- EC50 (SK-MEL-28): 33 µM
- EC50 (DU-145): 9.2 µM
- EC50 (MRC5): 12 µM
- EC50 (MCF7): 10 µM
- EC50 [2]: 27 µM
- EC50 (MT4): 0.8 µM

Compound: CCOC(=O)/C(=C/c1c(-c2ccccc2)[nH]c2ccccc12)C(=O)c1ccc([N+](=O)[O-])cc1
- EC50 (HepG2): 28 µM
- EC50 (CCRF-CEM): 1.8 µM
- EC50 [1]: > 100 µM
- EC50 (WIL2-NS): 2.4 µM
- EC50 (CCRF-SB): 2.2 µM
- EC50 (SK-MEL-28): > 100 µM
- EC50 (DU-145): 11 µM
- EC50 (MRC5): > 100 µM
- EC50 (MCF7): 40 µM
- EC50 [2]: 19 µM
- EC50 (MT4): 1.5 µM

Compound: COC(=O)/C(=C\c1c(-c2ccccc2)[nH]c2ccccc12)S(=O)(=O)c1ccccc1
- EC50 (MT4): 1 µM

Compound: N#C/C(=C\c1c(-c2ccccc2)[nH]c2ccccc12)C(N)=O
- EC50 (MT4): 6 µM

Compound: CC(C)OP(=O)(OC(C)C)/C(C#N)=C/c1c(-c2ccccc2)[nH]c2ccccc12
- EC50 (MT4): 11 µM

Compound: N#C/C(=C\c1c(-c2ccccc2)[nH]c2ccccc12)C(=O)N1CCCCC1
- EC50 (MT4): 9.6 µM

Compound: Cc1[nH]c2ccccc2c1/C=C(\C#N)S(=O)(=O)c1ccccc1
- EC50 (MT4): > 100 µM

Compound: N#CC(C#N)=Cc1c[nH]c2ccccc12
- EC50 (MT4): 36 µM

Compound: COc1cccc2c1C(=O)c1c(O)c3c(c(O)c1C2=O)C[C@@](O)(C(=O)CO)C[C@@H]3O[C@H]1C[C@H](N)[C@H](O)[C@H](C)O1 [DOXORUBICIN]
- EC50 (HepG2): 0.3 µM
- EC50 (CCRF-CEM): 0.02 µM
- EC50 [1]: 0.9 µM
- EC50 (WIL2-NS): 0.04 µM
- EC50 (CCRF-SB): 0.01 µM
- EC50 (SK-MEL-28): 0.7 µM
- EC50 (DU-145): 0.2 µM
- EC50 (MRC5): 0.3 µM
- EC50 (MCF7): 0.3 µM
- EC50 [2]: 0.1 µM
- EC50 (MT4): 0.03 µM

Compound: Cn1cc(/C=C(\C#N)S(=O)(=O)c2ccccc2)c2ccccc21
- EC50 (MT4): > 100 µM

Compound: N#C/C(=C\c1c[nH]c2ccccc12)S(=O)(=O)c1ccccc1
- EC50 (MT4): > 100 µM

Compound: CCOC(=O)/C(=C/c1c(-c2ccccc2)[nH]c2ccccc12)C(=O)c1ccccc1
- EC50 (HepG2): 31 µM
- EC50 (CCRF-CEM): 8 µM
- EC50 [1]: > 100 µM
- EC50 (WIL2-NS): 12 µM
- EC50 (CCRF-SB): 9.6 µM
- EC50 (SK-MEL-28): > 100 µM
- EC50 (DU-145): 68 µM
- EC50 (MRC5): > 100 µM
- EC50 (MCF7): 43 µM
- EC50 [2]: > 100 µM
- EC50 (MT4): 7 µM

Compound: CCOC(=O)/C(=C\c1c(-c2ccccc2)[nH]c2ccccc12)C(C)=O
- EC50 (HepG2): 19 µM
- EC50 (CCRF-CEM): 1.4 µM
- EC50 [1]: 83 µM
- EC50 (WIL2-NS): 2.7 µM
- EC50 (CCRF-SB): 1.6 µM
- EC50 (SK-MEL-28): 30 µM
- EC50 (DU-145): 11 µM
- EC50 (MRC5): 31 µM
- EC50 (MCF7): 32 µM
- EC50 [2]: 23 µM
- EC50 (MT4): 0.6 µM

Compound: CCOP(=O)(OCC)/C(C#N)=C/c1c[nH]c2ccccc12
- EC50 (MT4): 80 µM

Compound: Cc1ccc(S(=O)(=O)/C(C#N)=C/c2c(-c3ccccc3)[nH]c3ccccc23)cc1
- EC50 (MT4): 0.4 µM

Compound: CS(=O)(=O)/C(C#N)=C/c1c[nH]c2ccccc12
- EC50 (MT4): > 100 µM

Compound: COCCOC(=O)/C(C#N)=C/c1c(-c2ccccc2)[nH]c2ccccc12
- EC50 (HepG2): 85 µM
- EC50 (CCRF-CEM): 1.6 µM
- EC50 [1]: 76 µM
- EC50 (WIL2-NS): 2.2 µM
- EC50 (CCRF-SB): 2.2 µM
- EC50 (SK-MEL-28): 9.3 µM
- EC50 (DU-145): 4.2 µM
- EC50 (MRC5): > 100 µM
- EC50 (MCF7): 12 µM
- EC50 [2]: 5 µM
- EC50 (MT4): 1.2 µM

Compound: N#C/C(=C\c1c(-c2ccccc2)[nH]c2ccccc12)C(=O)c1ccc(Cl)cc1
- EC50 (HepG2): 37 µM
- EC50 (CCRF-CEM): 1.1 µM
- EC50 [1]: 7.4 µM
- EC50 (WIL2-NS): 4.5 µM
- EC50 (CCRF-SB): 0.6 µM
- EC50 (SK-MEL-28): 15 µM
- EC50 (DU-145): 11 µM
- EC50 (MRC5): 14 µM
- EC50 (MCF7): 28 µM
- EC50 [2]: 19 µM
- EC50 (MT4): 0.4 µM

Compound: CC(=O)/C(=C/c1c(-c2ccccc2)[nH]c2ccccc12)C(=O)c1ccccc1
- EC50 (HepG2): 79 µM
- EC50 (CCRF-CEM): 8.1 µM
- EC50 [1]: > 100 µM
- EC50 (WIL2-NS): 12 µM
- EC50 (CCRF-SB): 11 µM
- EC50 (SK-MEL-28): > 100 µM
- EC50 (DU-145): > 100 µM
- EC50 (MRC5): > 100 µM
- EC50 (MCF7): > 100 µM
- EC50 [2]: > 100 µM
- EC50 (MT4): 2 µM

Compound: COC(=O)/C(=C\c1c[nH]c2ccccc12)S(=O)(=O)c1ccccc1
- EC50 (MT4): > 100 µM

Compound: CC(C)(C)C(=O)/C(C#N)=C/c1c(-c2ccccc2)[nH]c2ccccc12
- EC50 (MT4): 0.5 µM

Compound: CCOC(=O)/C(=C/c1c[nH]c2ccccc12)C(=O)c1ccc([N+](=O)[O-])cc1
- EC50 (MT4): 100 µM

Compound: CCOC(=O)/C(=C/c1c[nH]c2ccccc12)C(=O)c1ccccc1
- EC50 (MT4): > 100 µM

Compound: CC(=O)/C(=C\c1c(-c2ccccc2)[nH]c2ccccc12)S(=O)(=O)c1ccc(Cl)cc1
- EC50 (MT4): > 100 µM

Reference: ChEMBL document CHEMBL3616442, “Unconventional Knoevenagel-type indoles: Synthesis and cell-based studies for the identification of pro-apoptotic agents” (Eur J Med Chem, 2015)
